Published values collected from several papers.
Lines come from different studies, so protocols differ.
Target: Mitogen-activated protein kinase kinase kinase kinase 5 (MAP4K5, Homo sapiens, UniProt Q9Y4K4)

| SMILES | assay | setting | remaining binding |
| --- | --- | --- | --- |
| O=C(c1ccc(Nc2ncc(Cl)c(-c3ccc(Cl)s3)n2)cc1)N1CCC(N2CCCC2)CC1 | binding, competition with immobilised ligand | 1 µM | 45% |
| O=C(N1CCS(=O)(=O)CC1)N1C[C@H](c2ccc(OC(F)(F)F)cc2)C[C@H](c2nc(C3CC3)no2)C1 | cell-free assay, competition with immobilised ligand | 1 µM | 100% |
| O=C(Nc1c[nH]nc1C(=O)NC1CCNCC1)c1cc(F)cc(F)c1 | binding, competition with immobilised ligand | 1 µM | 100% |
| F[C@@H]1CCN(c2nccc(-c3cnn4ncccc34)n2)C1 | binding | 1 µM | 79% |
| O=C(O)[C@@H]1[C@@H](Cn2nnc3ccccc3c2=O)CC[C@H]1C(=O)c1ccc(OCCC2CCOCC2)cc1 | cell-free assay, competition with immobilised ligand | 1 µM | 100% |
| C[C@H]1CCN(c2nccc(-c3cnn4ncccc34)n2)C1 | binding | 1 µM | 90% |
| Cc1c(NC(=O)c2cc(C(N)=O)nc3cc(F)ccc23)c(C(F)(F)F)nn1Cc1ccc(C#N)cc1 | cell-free assay, competition with immobilised ligand | 1 µM | 74% |
| Cc1cnc(Nc2ccc(C(=O)N3CCC(N4CCCC4)CC3)cc2)nc1-c1cc2ccccc2s1 | binding, competition with immobilised ligand | 1 µM | 51% |
| N[C@H]1CCN(c2nccc(-c3cnn4ncccc34)n2)C1 | binding | 1 µM | 100% |
| CC(=O)c1c(NS(C)(=O)=O)c2cc(-c3ccc(Cl)cc3)c(-c3ccc(Cl)cc3Cl)nc2n(C)c1=O | cell-free assay, competition with immobilised ligand | 1 µM | 100% |
| CN(C)c1nccc(-c2cnn3ncccc23)n1 | binding | 1 µM | 88% |
| C[C@@H](c1ccc(-n2cnc3c(N)ncnc32)cc1)N1CCc2nn(C)c(Cc3ccccc3)c2C1=O | binding, competition with immobilised ligand | 0.1 µM | 87% |
| c1cnn2ncc(-c3ccnc(N4CCC45COC5)n3)c2c1 | binding | 1 µM | 94% |
| COc1cnc(Nc2cccc(S(N)(=O)=O)c2)nc1N1CCN(c2ccccc2)CC1 | binding, competition with immobilised ligand | 1 µM | 100% |
| COc1ncc2cc3ccccc3nc2c1C#N | cell-free assay, competition with immobilised ligand | 5 µM | 95% |
| O=c1nc(-c2ccccn2)sc2ccccc12 | binding, competition with immobilised ligand | 1 µM | 100% |
| C=CC(=O)N1CCC(C(=O)NCC(=O)N2CCN(c3nc(-c4cnc(N)nc4C(F)F)nc(N4CCOCC4)n3)CC2)CC1 | binding, competition with immobilised ligand | 1 µM | 95% |
| O=C(NCc1ncc(C(F)(F)F)cc1Cl)c1ccc2c(c1)C1(CCS(=O)(=O)CC1)[C@@H](C1CC1)N2S(=O)(=O)c1ccc(F)cc1 | cell-free assay, competition with immobilised ligand | 1 µM | 100% |
| COc1cnc(Nc2cccc(S(N)(=O)=O)c2)nc1N1CCN(c2ccccc2)C(=O)C1 | binding, competition with immobilised ligand | 1 µM | 100% |
| CN(CCCC(F)(F)F)c1nccc(-c2cnn3ncccc23)n1 | binding | 1 µM | 100% |
| c1cncc(-c2cccc(Nc3nccc(NC4CCCCC4)n3)c2)c1 | binding, competition with immobilised ligand | 10 µM | 91% |
